# Source: ChEMBL document CHEMBL1142726, “In search of a novel anti-HIV drug: multidisciplinary coordination in the discovery of 4-[[4-[[4-[(1E)-2-cyanoethenyl]-2,6-dimethylphenyl]amino]-2- pyrimidinyl]amino]benzonitrile (R278474, rilpivirine)” (J Med Chem, 2005)
# Legend:
# [1] = tested on: Human immunodeficiency virus 1; assay: Effective concentration against human immunodeficiency virus type 1 Y188L mutant strain; format: functional, organism-based
# Summary of the method: (§1)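 MT-4 human T cells infected with wild-type or mutant HIV-1, exposed to a range of compound concentrations in medium with 10% fetal calf serum. After 5 days at 37 °C, viability of infected and mock-infected cells was read by automated MTT colorimetric assay. […] 95% confidence limits are approximately EC50/4 to EC50×4.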
# [2] = tested on: Human immunodeficiency virus 1; assay: Effective concentration against human immunodeficiency virus type 1Y181C mutant strain; format: functional, organism-based; summary of the method: as §1
# [3] = tested on: Human immunodeficiency virus 1; assay: Effective concentration against human immunodeficiency virus type 1 L100I mutant strain; format: functional, organism-based; summary of the method: as §1
# [4] = tested on: Human immunodeficiency virus 1; assay: Effective concentration against human immunodeficiency virus type 1 G190S mutant strain; format: functional, organism-based; summary of the method: as §1
# [5] = tested on: Human immunodeficiency virus 1; assay: Effective concentration against human immunodeficiency virus type 1 wild type strain; format: functional, organism-based
# [6] = tested on: Human immunodeficiency virus 1; assay: Effective concentration against human immunodeficiency virus type 1 in K103N mutant strain; format: functional, organism-based; summary of the method: as §1
# [7] = tested on: Human immunodeficiency virus 1; assay: Effective concentration against human immunodeficiency virus type 1 K103N and Y181C mutant strain; format: functional, organism-based; summary of the method: as §1
# [8] = tested on: Human immunodeficiency virus 1; assay: Effective concentration against human immunodeficiency virus type 1 wild type srtain; format: functional, organism-based
# Summary of the method: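 MT-4 human T-cells infected with wild-type HIV-1 and exposed to a range of compound concentrations in medium with 10% fetal calf serum. After 5 days at 37 °C, viability was read by automated MTT colorimetric assay, with mock-infected cells run in parallel.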
# [9] = tested on: Human immunodeficiency virus 1; assay: Effective concentration against human immunodeficiency virus type 1 Y181C mutant was determined; format: functional, organism-based; summary of the method: as §1
# [10] = tested on: Human immunodeficiency virus 1; assay: Effective concentration against human immunodeficiency virus type 1 K103N mutant strain; format: functional, organism-based; summary of the method: as §1
# [11] = tested on: Human immunodeficiency virus 1; assay: Effective concentration against human immunodeficiency virus type 1 wild type; format: functional, organism-based; summary of the method: as §1
# [12] = tested on: Human immunodeficiency virus 1; assay: Effective concentration against rhuman immunodeficiency virus type 1 L100I mutant strain; format: functional, organism-based; summary of the method: as §1
# [13] = tested on: Human immunodeficiency virus 1; assay: Effective concentration against rhuman immunodeficiency virus type 1 Y181C mutant strain; format: functional, organism-based; summary of the method: as §1
# [14] = tested on: Human immunodeficiency virus 1; assay: Effective concentration against rhuman immunodeficiency virus type 1 K103N and Y181C mutant strains; format: functional, organism-based
# [15] = tested on: Human immunodeficiency virus 1; assay: Effective concentration against human immunodeficiency virus type 1 Y181C mutant strain; format: functional, organism-based; summary of the method: as §1
# [16] = Half life in rat was determined after intravenous administration; format: ADME, organism-based; details: in vivo
# Summary of the method: (§2)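 Pharmacokinetics after single iv dosing of drug formulated in PEG 400. Species: Sprague-Dawley rat (4 mg/kg), beagle dog, cynomolgus monkey and white New Zealand rabbit (1.25 mg/kg each). Elimination half-life (t1/2) and exposure (AUCinf) calculated from plasma concentration–time data.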
# [17] = Area under the concentration time curve in monkey (intravenous dosage of 1.25 mg/ kg) was determined; format: ADME; details: cercopithecidae, in vivo; summary of the method: as §2
# [18] = Half life in rat was determined after oral administration; format: ADME, organism-based; details: in vivo
# Summary of the method: (§3)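 Oral administration of drug formulated in PEG 400 to Sprague-Dawley rat and beagle dog. Elimination half-life calculated from plasma concentration–time data.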
# [19] = Area under the concentration time curve in rabbit (intravenous dosage of 1.25 mg/kg) was determined; format: ADME, organism-based, Oryctolagus cuniculus; set-up: dose 1.25 mg/kg, route intravenous; details: in vivo; summary of the method: as §2
# [20] = Area under the concentration time curve in dog (intravenous dosage of 1.25 mg/kg) was determined; format: ADME, organism-based, Canis lupus familiaris; set-up: dose 1.25 mg/kg, route intravenous; details: in vivo; summary of the method: as §2
# [21] = Area under the concentration time curve value in rat (intravenous dosage of 4 mg/kg) was determined; format: ADME, organism-based; set-up: dose 4 mg/kg, route intravenous; details: in vivo; summary of the method: as §2
# [22] = In vivo half life in dog was determined after oral administration; format: ADME, organism-based, Canis lupus familiaris; summary of the method: as §3
# [23] = tested on: Human immunodeficiency virus 1; assay: Effective concentration against human immunodeficiency virus type 1 K103N and Y181C mutant strains; format: functional, organism-based; summary of the method: as §1
# [24] = tested on: Human immunodeficiency virus 1; assay: Effective concentration against rhuman immunodeficiency virus type 1 wild type mutant strain; format: functional, organism-based; summary of the method: as §1
# [25] = Half life in dog was determined by intravenous administration; format: ADME, organism-based, Canis lupus familiaris; details: in vivo; summary of the method: as §2
structure (smiles),measurement,setting,value
Cc1cc(C)c(Nc2ccnc(Nc3ccc(C#N)cc3)n2)c(C)c1 [DAPIVIRINE],EC50,[1],37 nM
same,EC50,[2],7 nM
same,EC50,[3],11 nM
same,EC50,[4],2 nM
same,EC50,[5],1.2 nM
same,EC50,[6],2 nM
O=C1Nc2ccc(Cl)cc2[C@@](C#CC2CC2)(C(F)(F)F)O1 [EFAVIRENZ],EC50,[7],37 nM
same,EC50,[1],78 nM
same,EC50,[8],1.4 nM
same,EC50,[3],35 nM
same,EC50,[4],275 nM
same,EC50,[9],2 nM
same,EC50,[10],28 nM
Cc1ccnc2c1NC(=O)c1cccnc1N2C1CC1 [NEVIRAPINE],EC50,[1],10000 nM
same,EC50,[11],81 nM
same,EC50,[12],597 nM
same,EC50,[13],10000 nM
same,EC50,[14],10000 nM
same,EC50,[4],1000 nM
same,EC50,[10],2880 nM
Cc1cc(/C=C/C#N)cc(C)c1Nc1ccnc(Nc2ccc(C#N)cc2)n1 [RILPIVIRINE],EC50,[1],2 nM
same,EC50,[15],1.3 nM
same,half-life,[16],4.4 h
same,EC50,[3],0.4 nM
same,AUC,[17],1400 ng·h/mL
same,half-life,[18],2.8 h
same,AUC,[19],44000 ng·h/mL
same,EC50,[4],0.1 nM
same,AUC,[20],8700 ng·h/mL
same,AUC,[21],3100 ng·h/mL
same,half-life,[22],39 h
same,EC50,[23],1 nM
same,EC50,[24],0.4 nM
same,half-life,[25],31 h
same,EC50,[10],0.3 nM
